Bioassay records deposited in PubChem BioAssay by several laboratories.
MPTP inh = blocks calcium-induced mitochondrial swelling. hit rate 1.4% among 360,000. isolated mouse mitochondria, Ca2+ swelling absorbance, 30 min. inhibition, % at 10 µM. AID 602449;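 active = inhibition of 50% or more, scaled per plate between neutral and stimulator controls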;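 also: 0% = DMSO wells given calcium and 100% = 1 mM EGTA wells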
DAGLB inhibitor = blocks human DAGLB lipase activity. hit rate 0.059% among 340,000. inhibition, % at 5.17 µM. HEK293T DAGLB membrane lysate, EnzChek fluorogenic substrate; in the data active = inhibition above about 34%;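 also: 0% = enzyme with vehicle and 100% = wells lacking enzyme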
GPR7 antag = human neuropeptides B/W receptor 1 antagonism; hit rate 1.1% among 290,000; AID 1861; GPR7-expressing cells, fluorescence antagonist assay; P48145; inhibition, % at 4.4 µM; in the data active = inhibition above about 16%, passing the limit was not always enough;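 also: cells stimulated with the agonist NPW; 0% = agonist with vehicle and 100% = vehicle without agonist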
Target sequence (P48145 whole entry, looked up): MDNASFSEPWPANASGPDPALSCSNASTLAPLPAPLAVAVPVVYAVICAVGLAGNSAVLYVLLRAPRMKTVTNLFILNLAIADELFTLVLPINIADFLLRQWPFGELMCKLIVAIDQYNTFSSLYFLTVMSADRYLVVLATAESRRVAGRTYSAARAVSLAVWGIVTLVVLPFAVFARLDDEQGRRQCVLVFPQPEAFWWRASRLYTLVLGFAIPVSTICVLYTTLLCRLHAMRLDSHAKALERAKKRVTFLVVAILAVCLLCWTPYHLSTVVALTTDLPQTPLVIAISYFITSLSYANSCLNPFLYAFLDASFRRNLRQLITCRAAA
TAAR1 antagonist = human TAAR1 antagonism; CHO RD-HGA16 TAAR1, Fluo-8 calcium fluorescence, antagonist; Q96RJ0; inhibition, % at 3 µM; AID 624466; hit rate 1.5% among 360,000;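 active = inhibition above a per-plate cutoff, the mean inhibition of test compounds on that plate plus 3 SD, cut at about 49% in these data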;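 also: 0% = DMSO plus EC80 beta-PEA response and 100% = DMSO alone without agonist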
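System: CHO RD-HGA16 cells bearing hTAAR1. Reagent: EC80 β-phenethylamine stimulus. Schedule: seeding 17-24 h prior, 75-min 37 °C, 30-min RT dye loading. Signal: Fluo-8 intracellular calcium dye fluorescence, real-time kinetic reads. Read-out: % inhibition from peak post-agonist over basal fluorescence ratio. Benchmarks: vehicle wells and EC80 agonist wells. Replicates: n of 1.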
TAAR1 ag = agonists of human TAAR1; Q96RJ0; CHO RD-HGA16 TAAR1, Fluo-8 calcium fluorescence; vehicle wells 0%, saturating PEA agonist 100%; activation, % at 3 µM; hit rate 0.99% among 360,000; AID 624467;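 active = activation above the mean activation of all test compounds in the run plus 3 SD, cut at about 38% in these data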
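Test system: RD-HGA16 (CHO) cells co-expressing Gα16 and hTAAR1; dosing: one-point dosing at 3 µM (nominal); timing: 17-24 h seeding, 75 min 37 °C dye, 30 min RT; signal: kinetic Fluo-8 calcium fluorescence; read-out basis: % activation relative to PEA EC100 response; controls: DMSO and PEA EC100; replicates: n 1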
* = called active by the depositor; · = no result shown. The list is not random: actives were taken first. Their share in the collection is about 4%.

SMILES	MPTP inh	DAGLB inhibitor	GPR7 antag	TAAR1 antagonist	TAAR1 ag
CC(C)(C)C(=O)NCCCc1nc2ccccc2n1CCCOc1ccc(Cl)cc1	-1	-1	1	66*	19
COCCn1c(C)cc(C2=NNC(=Nc3ccc(Cl)cc3Cl)SC2)c1C	1	1	7	18	-1
CC1(C)Cc2c(sc(NC(=O)c3ccc(C(=O)c4ccccc4)cc3)c2C(N)=O)C(C)(C)N1	1	8	17	17	46*
C=CC[C@@H](Cc1ccc(F)cc1)C(=O)OC[C@@H]1CCCN1C(=O)[C@@H](CC=C)CC(=O)N[C@@H](CO)Cc1ccccc1	2	-3	·	10	8
O=C(CSCc1ccc(Cl)cc1)N/N=C/c1ccc(OCC(=O)Nc2ccccc2)cc1	-7	0	2	57*	9
CCOC(=O)C1CCN(C(c2cc(OC)c(OC)c(OC)c2)c2sc3nc(C)nn3c2O)CC1 (centres undefined)	0	1	3	-19	0
O=S(=O)(c1ccc2nc(Nc3ccccc3)ccc2c1)N1CCCCC1	-1	-1	-17	6	2
CC(=O)c1cccc(NC(=O)c2ccoc2C)c1	0	-3	-4	7	6
COc1ccc(OC)c(N(CC(=O)NCCSCc2ccco2)S(=O)(=O)c2ccc(OC)c(OC)c2)c1	1	-3	5	79*	13
COc1ccc(-c2ccc(=O)n(Cc3cccc([N+](=O)[O-])c3)n2)cc1	14	-1	39*	-1	0
COc1ccc(-c2nc(CN3CCN(Cc4cccc(Cl)c4)CC3)c(C)o2)cc1	0	-3	-10	-14	1
CCCNC(=O)C(Cc1ccccc1)NS(=O)(=O)c1ccc2c(c1)c(=O)n(C)c(=O)n2C (centres undefined)	1	0	6	2	2
Cc1cc(N2CCN(CC(C)(C)O)C[C@@H]2C)ccc1N1CCN(Cc2ccccc2)[C@H](C)C1	·	·	·	0	-1
O=C(COC(=O)C1CCC1)Nc1ccc(Cl)cn1	0	-1	·	-15	1
Nc1[nH]c(C(=O)c2ccccc2)c(-c2ccccc2Cl)c1C(=O)NCCc1c[nH]c2ccccc12	·	·	·	-7	9
CCC(C)(C)n1nnnc1C(c1ccc(OC)c(OC)c1)N1CCN(c2ccccc2)CC1 (centres undefined)	-2	-2	18*	-18	0
COc1ccc(C(O)c2nc(-c3cc4ccccc4o3)cs2)cc1 (centres undefined)	5	·	·	49*	32
COc1cccc(C(O)c2nc(-c3cccc(C(F)(F)F)c3)cs2)c1 (centres undefined)	2	·	·	7	1
COc1ccccc1OCCNC(=O)c1ccc2c(c1)CCC2	-1	-1	-10	6	3
CN(C(=O)c1cccc(NC(=O)Cc2ccc(NC(=O)C3CCN(C(=O)C4CC4)CC3)cc2)c1)C1CCCCC1	0	2	·	-3	2
CCN(CC)c1ccc(C(=C2C=CC(=[N+](CC)CC)C=C2)c2ccccc2)cc1	-9	-13	·	105*	29
COc1ccc(NC(=O)c2cc(-c3cc(F)ccc3OC)n[nH]2)c(OC)c1	0	·	·	50*	7
Cc1ccc(OCc2cc(C(=O)NCc3ccc(OC(F)(F)F)cc3)no2)cn1	0	0	4	48	41*
CCNC(=O)N(C)c1c(CC)nc2ccc(C(=O)N3CCN(S(=O)(=O)CC)CC3)cn12	0	·	·	-3	3
CCCC(=O)Nc1ccc(C(=O)Nc2cc(C(F)(F)F)ccc2Cl)cc1	-5	-2	-3	19	42*
SMILES	MPTP inh	DAGLB inhibitor	GPR7 antag	TAAR1 antagonist	TAAR1 ag
CC(=O)N1CCN(c2ccc(N3CCN(Cc4ccccc4)[C@@H](C)C3)c(C)c2)[C@@H](C)C1	·	·	·	-11	2
Cc1cccc(N2CCN(C(=O)COc3ccc4c(c3)CCC4)CC2C)c1 (centres undefined)	1	-7	·	14	4
COC(=O)[C@]12CCCCC=C1N(Cc1ccc3c(c1)OCO3)C(=O)[C@H](CC(=O)N1CCCC1)C2	2	·	·	54*	14
CCOC(=O)CSc1nnc(CNc2ccc(Cl)cc2)n1-c1ccccc1	3	1	2	52*	16
O=C(COC(=O)c1cc(-c2cccs2)nc2ccccc12)NCc1ccco1	-1	-3	-6	21	7
Cc1cc(Nc2ccc3c(c2)OCCO3)n2ncnc2n1	1	1	17*	11	7
CC1CCN(c2ccc3c(c2)S(=O)(=O)c2cccc(C(=O)NC[C@@H]4CCCO4)c2C3=O)CC1	-1	-4	·	60*	31
